From ChEMBL document CHEMBL5058577, “EUbOPEN Chemogenomics Library 2 (Multiplex)” (2022)

Tested on: U2OS
Assay: Multiplex assay against U2OS
Format: toxicity, cell-based
Conditions: human
Procedure, shortened: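 Tubulin, mitochondrial-mass and membrane-permeability phenotypes are per cents of healthy-nucleus cells. Cells were gated by CellPathfinder machine learning into Hoechst high-intensity objects or normal cells, normal cells into healthy, pyknosed or fragmented nuclei, and pyknosed cells into mitotic or apoptotic. Before that, live cells stained at seeding with Hoechst33342, BioTracker Green Microtubule Cytoskeleton Dye, MitoTracker Red and Annexin V Alexa Fluor 680 were imaged on a CQ1 microscope at 37°C and 5% CO2 after compound addition.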

[1] = 12 h, 1 µM, compound concentration 1 uM, replicate 1
[2] = 12 h, 1 µM, compound concentration 1 uM, replicate 2
[3] = 12 h, 10 µM, compound concentration 10 uM, replicate 1
[4] = 12 h, 10 µM, compound concentration 10 uM, replicate 2
[5] = 24 h, 1 µM, compound concentration 1 uM, replicate 1
[6] = 24 h, 1 µM, compound concentration 1 uM, replicate 2
[7] = 24 h, 10 µM, compound concentration 10 uM, replicate 1
[8] = 24 h, 10 µM, compound concentration 10 uM, replicate 2
[9] = 48 h, 1 µM, compound concentration 1 uM, replicate 1
[10] = 48 h, 1 µM, compound concentration 1 uM, replicate 2
[11] = 48 h, 10 µM, compound concentration 10 uM, replicate 1
[12] = 48 h, 10 µM, compound concentration 10 uM, replicate 2

Cc1c(CC(=O)O)c2cccnc2n1Cc1ccc(S(C)(=O)=O)cc1C(F)(F)F [FEVIPIPRANT]
Population Apoptotic (%) [1]: 80%
Population Fragmented Nuclei (%) [1]: 25%
Population Healthy Nuclei (%) [1]: 64%
Population Hoechst High Intensity Objects (%) [1]: 1%
Population Membrane Permeable-Phenotype (%) [1]: 2%
Population Mitochondria Different-Phenotype (%) [1]: 2%
Population Mitotic Cells (%) [1]: 19%
Population Normal (%) [1]: 98%
Population Pyknosed Nuclei (%) [1]: 9%
Population Tubulin-Different-Phenotype (%) [1]: 0%
Total Cell Count [1]: 224
Population Apoptotic (%) [2]: 50%
Population Fragmented Nuclei (%) [2]: 22%
Population Healthy Nuclei (%) [2]: 72%
Population Membrane Permeable-Phenotype (%) [2]: 8%
Population Mitochondria Different-Phenotype (%) [2]: 1%
Population Mitotic Cells (%) [2]: 50%
Population Pyknosed Nuclei (%) [2]: 5%
Population Tubulin-Different-Phenotype (%) [2]: 9%
Total Cell Count [2]: 118
Population Apoptotic (%) [3]: 90%
Population Fragmented Nuclei (%) [3]: 27%
Population Healthy Nuclei (%) [3]: 65%
Population Hoechst High Intensity Objects (%) [3]: 2%
Population Membrane Permeable-Phenotype (%) [3]: 3%
Population Mitochondria Different-Phenotype (%) [3]: 0%
Population Mitotic Cells (%) [3]: 9%
Population Normal (%) [3]: 97%
Population Pyknosed Nuclei (%) [3]: 7%
Population Tubulin-Different-Phenotype (%) [3]: 1%
Total Cell Count [3]: 287
Population Apoptotic (%) [4]: 100%
Population Fragmented Nuclei (%) [4]: 22%
Population Healthy Nuclei (%) [4]: 73%
Population Hoechst High Intensity Objects (%) [4]: 0%
Population Membrane Permeable-Phenotype (%) [4]: 8%
Population Mitochondria Different-Phenotype (%) [4]: 3%
Population Mitotic Cells (%) [4]: 0%
Population Normal (%) [4]: 99%
Population Pyknosed Nuclei (%) [4]: 3%
Population Tubulin-Different-Phenotype (%) [4]: 4%
Total Cell Count [4]: 116
Population Apoptotic (%) [5]: 80%
Population Fragmented Nuclei (%) [5]: 20%
Population Healthy Nuclei (%) [5]: 71%
Population Hoechst High Intensity Objects (%) [5]: 2%
Population Membrane Permeable-Phenotype (%) [5]: 1%
Population Mitochondria Different-Phenotype (%) [5]: 3%
Population Mitotic Cells (%) [5]: 20%
Population Normal (%) [5]: 97%
Population Pyknosed Nuclei (%) [5]: 8%
Population Tubulin-Different-Phenotype (%) [5]: 1%
Total Cell Count [5]: 256
Population Apoptotic (%) [6]: 66%
Population Fragmented Nuclei (%) [6]: 17%
Population Healthy Nuclei (%) [6]: 74%
Population Hoechst High Intensity Objects (%) [6]: 0%
Population Membrane Permeable-Phenotype (%) [6]: 9%
Population Mitochondria Different-Phenotype (%) [6]: 0%
Population Mitotic Cells (%) [6]: 33%
Population Normal (%) [6]: 100%
Population Tubulin-Different-Phenotype (%) [6]: 10%
Total Cell Count [6]: 145
Population Apoptotic (%) [7]: 96%
Population Fragmented Nuclei (%) [7]: 20%
Population Healthy Nuclei (%) [7]: 70%
Population Hoechst High Intensity Objects (%) [7]: 0%
Population Membrane Permeable-Phenotype (%) [7]: 5%
Population Mitochondria Different-Phenotype (%) [7]: 3%
Population Mitotic Cells (%) [7]: 3%
Population Normal (%) [7]: 99%
Population Pyknosed Nuclei (%) [7]: 8%
Population Tubulin-Different-Phenotype (%) [7]: 3%
Total Cell Count [7]: 326
Population Apoptotic (%) [8]: 100%
Population Fragmented Nuclei (%) [8]: 12%
Population Healthy Nuclei (%) [8]: 78%
Population Hoechst High Intensity Objects (%) [8]: 1%
Population Membrane Permeable-Phenotype (%) [8]: 8%
Population Mitochondria Different-Phenotype (%) [8]: 2%
Population Mitotic Cells (%) [8]: 0%
Population Normal (%) [8]: 98%
Total Cell Count [8]: 119
Population Apoptotic (%) [9]: 65%
Population Fragmented Nuclei (%) [9]: 18%
Population Healthy Nuclei (%) [9]: 71%
Population Hoechst High Intensity Objects (%) [9]: 2%
Population Membrane Permeable-Phenotype (%) [9]: 4%
Population Mitochondria Different-Phenotype (%) [9]: 3%
Population Mitotic Cells (%) [9]: 34%
Population Normal (%) [9]: 97%
Population Pyknosed Nuclei (%) [9]: 10%
Population Tubulin-Different-Phenotype (%) [9]: 2%
Total Cell Count [9]: 379
Population Apoptotic (%) [10]: 90%
Population Fragmented Nuclei (%) [10]: 20%
Population Healthy Nuclei (%) [10]: 67%
Population Membrane Permeable-Phenotype (%) [10]: 8%
Population Mitochondria Different-Phenotype (%) [10]: 5%
Population Mitotic Cells (%) [10]: 9%
Population Pyknosed Nuclei (%) [10]: 12%
Population Tubulin-Different-Phenotype (%) [10]: 9%
Total Cell Count [10]: 187
Population Apoptotic (%) [11]: 91%
Population Fragmented Nuclei (%) [11]: 17%
Population Healthy Nuclei (%) [11]: 73%
Population Hoechst High Intensity Objects (%) [11]: 1%
Population Membrane Permeable-Phenotype (%) [11]: 4%
Population Mitochondria Different-Phenotype (%) [11]: 3%
Population Mitotic Cells (%) [11]: 8%
Population Normal (%) [11]: 98%
Population Pyknosed Nuclei (%) [11]: 8%
Population Tubulin-Different-Phenotype (%) [11]: 3%
Total Cell Count [11]: 408
Population Apoptotic (%) [12]: 100%
Population Fragmented Nuclei (%) [12]: 15%
Population Healthy Nuclei (%) [12]: 76%
Population Hoechst High Intensity Objects (%) [12]: 3%
Population Membrane Permeable-Phenotype (%) [12]: 5%
Population Mitochondria Different-Phenotype (%) [12]: 1%
Population Mitotic Cells (%) [12]: 0%
Population Normal (%) [12]: 96%
Total Cell Count [12]: 158
